Measurements taken from ChEMBL document CHEMBL1123369, “Synthesis and structure-activity relationships of new arylfluoronaphthyridine antibacterial agents” (1986).
In brackets after ≈: the same amount, converted by molar mass.

Key:
Assay type in all cases: functional
Escherichia coli = assay: In vitro antibacterial activity against Escherichia coli Juhl
Procedure, shortened: (§1)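 Twofold agar dilution in brain-heart infusion agar, test range 200 to 0.005 µg/mL, made from a 2000 µg/mL stock. Organisms grown overnight in BHI broth at 36 °C. About 10⁴ organisms inoculated per plate, then incubated 18 h at 36 °C. MIC taken as the lowest concentration giving no visible growth.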

Enterococcus faecium = assay: In vitro antibacterial activity against Streptococcus faecium ATCC 8043; procedure, shortened: as §1
Pseudomonas aeruginosa [1] = assay: In vitro antibacterial activity against Pseudomonas aeruginosa 5007; procedure, shortened: as §1
Acinetobacter sp. = assay: In vitro antibacterial activity against Acinetobacter species CMX669; procedure, shortened: as §1
Mus musculus [2] = assay: In vivo dose(po) inhibiting systemic infections caused by Escherichia coli Juhl in mice.
Procedure, shortened: (§2)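 CF-1 female mice, about 20 g. Infected ip with 0.5 mL of an 18-h BHI culture diluted in 5% hog gastric mucin to 100× LD₅₀. LD₅₀ set by 10-fold dilutions (Reed–Muench, day 6). Compound given in water or dilute NaOH, sc or po, total dose split at 1 and 5 h post-infection. At least 3 dose levels, 10 mice each. Deaths followed 6 days. ED₅₀ from day-6 cumulative mortality by trimmed Logit, with 95% confidence limits.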

Klebsiella pneumoniae = assay: In vitro antibacterial activity against Klebsiella pneumoniae 8045; procedure, shortened: as §1
Pseudomonas aeruginosa [3] = assay: In vitro antibacterial activity against Pseudomonas aeruginosa K799/WT; procedure, shortened: as §1
Mus musculus [4] = assay: In vivo dose(sc) inhibiting systemic infections caused by Escherichia coli Juhl in mice.; procedure, shortened: as §2
Klebsiella aerogenes = assay: In vitro antibacterial activity against Enterobacter aerogenes ATCC 13048; procedure, shortened: as §1
Staphylococcus aureus [5] = assay: In vitro antibacterial activity against Staphylococcus aureus CMX 686B; procedure, shortened: as §1
[6] = tested on: Staphylococcus epidermidis; assay: In vitro antibacterial activity against Staphylococcus epidermidis 3519; procedure, shortened: as §1
Streptococcus pyogenes = assay: In vitro antibacterial activity against Streptococcus pyogenes 930; procedure, shortened: as §1
Staphylococcus aureus [7] = assay: In vitro antibacterial activity against Staphylococcus aureus ATCC 6538P; procedure, shortened: as §1
Mus musculus [8] = assay: In vivo antibacterial activity against systemic infection caused by Escherichia coli Juhl in mice.; procedure, shortened: as §2
Mus musculus [9] = assay: In vivo dose(sc) inhibiting systemic infections caused by Staphylococcus aureus NCTC 10649 in mice.; procedure, shortened: as §2
Mus musculus [10] = assay: In vivo dose(po) inhibiting systemic infections caused by Pseudomonas aeruginosa 5007 in mice.; procedure, shortened: as §2
Mus musculus [11] = assay: In vivo antibacterial activity against systemic infection caused by Staphylococcus aureus NCTC 10649 in mice.; procedure, shortened: as §2
Mus musculus [12] = assay: In vivo dose(sc) inhibiting systemic infections caused by Pseudomonas aeruginosa 5007 in mice.; procedure, shortened: as §2
Mus musculus [13] = assay: In vivo antibacterial activity against systemic infection caused by Pseudomonas aeruginosa 5007 in mice.; procedure, shortened: as §2
Mus musculus [14] = assay: In vivo dose(po) inhibiting systemic infections caused by Staphylococcus aureus NCTC 10649 in mice.; procedure, shortened: as §2
Pseudomonas aeruginosa [15] = assay: compound was evaluated in vitro for the antibacterial activity against Pseudomonas aeruginosa 5007; procedure, shortened: as §1

Row | Structure (SMILES) | MIC (Escherichia coli) | MIC (Enterococcus faecium) | MIC (Pseudomonas aeruginosa [1]) | MIC (Acinetobacter sp.) | MIC (Klebsiella pneumoniae) | MIC (Pseudomonas aeruginosa [3]) | MIC (Klebsiella aerogenes) | MIC (Staphylococcus aureus [5]) | MIC [6] | MIC (Streptococcus pyogenes) | MIC (Staphylococcus aureus [7]) | ED50 (Mus musculus [9]) | ED50 (Mus musculus [10]) | MIC (Mus musculus [11]) | ED50 (Mus musculus [12]) | MIC (Mus musculus [13]) | ED50 (Mus musculus [14]) | also measured
1 | CC1CN(c2nc3c(cc2F)c(=O)c(C(=O)O)cn3-c2ccc(F)cc2F)CCN1 (stereo unspecified) | 0.1 µg/mL (≈ 0.239 µM) | 3.1 µg/mL (≈ 7.41 µM) | 1.56 µg/mL (≈ 3.73 µM) | 0.39 µg/mL (≈ 0.932 µM) | 0.2 µg/mL (≈ 0.478 µM) | 1.56 µg/mL (≈ 3.73 µM) | 3.1 µg/mL (≈ 7.41 µM) | 0.39 µg/mL (≈ 0.932 µM) | 0.78 µg/mL (≈ 1.86 µM) | 1.56 µg/mL (≈ 3.73 µM) | 0.2 µg/mL (≈ 0.478 µM) |  |  |  |  |  |  | ED50 (Mus musculus [2]): 3.9 mg/kg; ED50 (Mus musculus [4]): 1.4 mg/kg; MIC (Mus musculus [8]): 0.1 µg/mL (≈ 0.239 µM)
2 | CN1CCN(c2cc3c(cc2F)c(=O)c(C(=O)O)cn3-c2ccc(F)cc2)CC1.Cl [DIFLOXACIN HYDROCHLORIDE] | 0.2 µg/mL | 1.56 µg/mL | 0.78 µg/mL | 0.78 µg/mL | 0.1 µg/mL | 1.56 µg/mL | 0.78 µg/mL | 0.2 µg/mL | 0.39 µg/mL | 1.56 µg/mL | 0.2 µg/mL |  |  |  |  |  |  | 
3 | O=C(O)c1cn(-c2ccc(F)cc2F)c2nc(N3CCNCC3)c(F)cc2c1=O | 0.05 µg/mL (≈ 0.124 µM) | 0.78 µg/mL (≈ 1.93 µM) | 0.39 µg/mL (≈ 0.965 µM) | 0.39 µg/mL (≈ 0.965 µM) | 0.05 µg/mL (≈ 0.124 µM) | 0.39 µg/mL (≈ 0.965 µM) | 0.2 µg/mL (≈ 0.495 µM) | 0.2 µg/mL (≈ 0.495 µM) | 0.39 µg/mL (≈ 0.965 µM) | 0.78 µg/mL (≈ 1.93 µM) | 0.2 µg/mL (≈ 0.495 µM) | 0.6 mg/kg | 7 mg/kg | 0.12 µg/mL (≈ 0.297 µM) | 4.6 mg/kg | 0.39 µg/mL (≈ 0.965 µM) | 2.4 mg/kg | 
4 | O=C(O)c1cn(-c2ccc(F)cc2)c2nc(N3CCNCC3)c(F)cc2c1=O | 0.05 µg/mL (≈ 0.129 µM) | 3.1 µg/mL (≈ 8.02 µM) |  | 0.39 µg/mL (≈ 1.01 µM) | 0.1 µg/mL (≈ 0.259 µM) | 0.39 µg/mL (≈ 1.01 µM) | 0.1 µg/mL (≈ 0.259 µM) | 0.39 µg/mL (≈ 1.01 µM) | 0.78 µg/mL (≈ 2.02 µM) | 1.56 µg/mL (≈ 4.04 µM) | 0.39 µg/mL (≈ 1.01 µM) | 1.6 mg/kg | 19.9 mg/kg | 0.25 µg/mL (≈ 0.647 µM) | 6.9 mg/kg | 0.39 µg/mL (≈ 1.01 µM) | 7.5 mg/kg | MIC (Pseudomonas aeruginosa [15]): 0.39 µg/mL (≈ 1.01 µM); ED50 (Mus musculus [2]): 2.8 mg/kg; ED50 (Mus musculus [4]): 1 mg/kg; MIC (Mus musculus [8]): 0.05 µg/mL (≈ 0.129 µM)
5 | CC1CN(c2nc3c(cc2F)c(=O)c(C(=O)O)cn3-c2ccc(F)cc2)CCN1 (stereo unspecified) | 0.05 µg/mL (≈ 0.125 µM) | 6.2 µg/mL (≈ 15.5 µM) | 1.56 µg/mL (≈ 3.9 µM) | 0.2 µg/mL (≈ 0.5 µM) | 0.02 µg/mL (≈ 0.05 µM) | 1.56 µg/mL (≈ 3.9 µM) | 12.5 µg/mL (≈ 31.2 µM) | 0.78 µg/mL (≈ 1.95 µM) | 0.78 µg/mL (≈ 1.95 µM) | 3.1 µg/mL (≈ 7.74 µM) | 0.39 µg/mL (≈ 0.974 µM) |  |  |  |  |  |  | 
6 | CN1CCN(c2nc3c(cc2F)c(=O)c(C(=O)O)cn3-c2ccc(F)cc2)CC1 | 0.2 µg/mL (≈ 0.5 µM) | 3.1 µg/mL (≈ 7.74 µM) |  | 0.2 µg/mL (≈ 0.5 µM) | 0.1 µg/mL (≈ 0.25 µM) | 1.56 µg/mL (≈ 3.9 µM) | 0.2 µg/mL (≈ 0.5 µM) | 0.2 µg/mL (≈ 0.5 µM) | 0.39 µg/mL (≈ 0.974 µM) | 3.1 µg/mL (≈ 7.74 µM) | 0.2 µg/mL (≈ 0.5 µM) |  |  |  |  |  |  | MIC (Pseudomonas aeruginosa [15]): 1.56 µg/mL (≈ 3.9 µM)
7 | NC1CCN(c2nc3c(cc2F)c(=O)c(C(=O)O)cn3-c2ccc(F)cc2)C1 (stereo unspecified) | 0.05 µg/mL (≈ 0.129 µM) | 0.39 µg/mL (≈ 1.01 µM) | 0.1 µg/mL (≈ 0.259 µM) | 0.1 µg/mL (≈ 0.259 µM) | 0.05 µg/mL (≈ 0.129 µM) | 0.2 µg/mL (≈ 0.518 µM) | 0.1 µg/mL (≈ 0.259 µM) | 0.1 µg/mL (≈ 0.259 µM) | 0.1 µg/mL (≈ 0.259 µM) | 0.2 µg/mL (≈ 0.518 µM) | 0.5 µg/mL (≈ 1.29 µM) | 0.5 mg/kg | 18.2 mg/kg | 0.06 µg/mL (≈ 0.155 µM) | 7.4 mg/kg | 0.1 µg/mL (≈ 0.259 µM) | 1.6 mg/kg | 
